Laboratory results taken from ChEMBL document CHEMBL3769376, “Discovery of I-BRD9, a Selective Cell Active Chemical Probe for Bromodomain Containing Protein 9 Inhibition” (J Med Chem, 2016).
Activity calls are given as the source filed them. No cut-off for these calls is given here.

Columns and labels:
[1] = target: Potassium voltage-gated channel subfamily A member 5 (Homo sapiens) (UniProt P22460); assay: Inhibition of human Kv1.5 channel at <5 uM by electrophysiology
[2] = target: 5-hydroxytryptamine receptor 2A (Homo sapiens) (UniProt P28223); assay: Agonist activity at human 5HT2A receptor by assessed as change in intracellular calcium level at <5 uM by fluorescence assay; assay type: functional, cell-based
[3] = target: Adenosine receptor A2a (Homo sapiens) (UniProt P29274); assay: Agonist activity at human Adenosine A2a receptor at <5 uM by TR-FRET assay
[4] = target: T1, Bromodomain-containing protein 9 (Homo sapiens) (UniProt Q9H8M2); conditions: Kasumi 1, 10 uM
T1 sequence (whole entry): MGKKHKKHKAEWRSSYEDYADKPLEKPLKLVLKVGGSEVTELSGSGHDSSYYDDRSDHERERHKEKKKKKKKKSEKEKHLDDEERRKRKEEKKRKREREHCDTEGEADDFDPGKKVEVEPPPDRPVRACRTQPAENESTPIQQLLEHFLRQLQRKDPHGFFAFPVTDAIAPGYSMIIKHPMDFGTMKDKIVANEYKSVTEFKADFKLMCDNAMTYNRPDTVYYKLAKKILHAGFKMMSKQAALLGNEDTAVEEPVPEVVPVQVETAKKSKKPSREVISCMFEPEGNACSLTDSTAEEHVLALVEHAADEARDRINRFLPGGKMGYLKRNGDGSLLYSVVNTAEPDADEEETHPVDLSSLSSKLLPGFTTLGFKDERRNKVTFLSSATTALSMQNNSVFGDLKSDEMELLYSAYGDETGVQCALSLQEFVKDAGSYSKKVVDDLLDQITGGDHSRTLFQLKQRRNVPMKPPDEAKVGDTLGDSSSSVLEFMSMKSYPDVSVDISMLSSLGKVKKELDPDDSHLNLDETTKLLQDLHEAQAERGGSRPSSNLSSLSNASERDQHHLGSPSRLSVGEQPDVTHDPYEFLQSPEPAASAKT

[5] = target: Glutamate receptor ionotropic, NMDA 2B (Homo sapiens) (UniProt Q13224); assay: Antagonist activity at human NMDA 2B receptor assessed as change in intracellular calcium level at <5 uM by fluorescence assay; assay type: cell-based
[6] = target: Cannabinoid receptor 2 (Homo sapiens) (UniProt P34972); assay: Agonist activity at human CB2 receptor at <5 uM by Yeast FDLu assay
[7] = target: Aurora kinase B (Homo sapiens) (UniProt Q96GD4); assay: Inhibition of human aurora B at <5 uM by IMAP assay
[8] = target: Kappa-type opioid receptor (Homo sapiens) (UniProt P41145); assay: Agonist activity at human kappa opiod receptor at <5 uM by scintillation proximity assay
[9] = target: Bromodomain-containing protein 3 (Homo sapiens, UniProt Q15059); assay: Inhibition of BRD3 in human HUT78 cells incubated for 45 mins by chemoproteomic competition binding assay; assay type: cell-based
Procedure, shortened: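 Nuclear and tight-chromatin extracts were prepared from HuT78 cells grown in spinner flasks. Compound was spiked into the mixed extracts at a range of doses and incubated for 45 min at 4 °C. Extracts were then incubated with sepharose beads derivatised with 2.0 mM of an amine-bearing bromodomain ligand. Beads were washed with 0.2% NP-40 lysis buffer and eluted in SDS/DTT. BRD3 was read out by Western blot.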

[10] = target: Muscarinic acetylcholine receptor M2 (Homo sapiens) (UniProt P08172); assay: Antagonist activity at human muscarinic 2 receptor assessed as change in intracellular calcium level at <5 uM by fluorescence assay; assay type: functional, cell-based
[11] = target: T1, Bromodomain-containing protein 9 (Homo sapiens); conditions: Kasumi 1, 10 uM; remark: listed apart in the source
[12] = target: Sodium channel protein type 5 subunit alpha (Homo sapiens, UniProt Q14524); assay: Inhibition of human Nav1.5 channel at <5 uM by electrophysiology
[13] = target: 5-hydroxytryptamine receptor 3A (Homo sapiens) (UniProt P46098); assay: Antagonist activity at human 5HT3 receptor assessed as change in intracellular calcium level at <5 uM by fluorescence assay; assay type: cell-based
Homo sapiens [14] = species: Homo sapiens; assay: Positive modulator activity at human GABA-A receptor at <5 uM by electrophysiology
[15] = target: D(2) dopamine receptor (Homo sapiens) (UniProt P14416); assay: Agonist activity at human D2 dopamine receptor at <5 uM by scintillation proximity assay
Homo sapiens [16] = species: Homo sapiens; assay: Antagonist activity at human GABA-A receptor at <5 uM by electrophysiology
[17] = target: Nuclear receptor subfamily 1 group I member 2 (Homo sapiens, UniProt O75469); assay: Agonist activity at human PXR at <5 uM by luciferase reporter gene assay
[18] = target: T1, Bromodomain-containing protein 9 (Homo sapiens); conditions: Kasumi 1, 10 uM; remark: listed apart in the source
[19] = Permeability of the compound by PAMPA; assay type: ADME; conditions: read-out: permeability
[20] = target: Sodium-dependent noradrenaline transporter (Homo sapiens) (UniProt P23975); assay: Antagonist activity at human NE transporter at <5 uM by scintillation proximity assay
[21] = target: Mu-type opioid receptor (Homo sapiens) (UniProt P35372); assay: Agonist activity at human mu opiod receptor at <5 uM by scintillation proximity assay
[22] = target: Voltage-gated inwardly rectifying potassium channel KCNH2 (Homo sapiens, UniProt Q12809); assay: Inhibition of human ERG channel at <5 uM by electrophysiology
[23] = target: Muscarinic acetylcholine receptor M1 (Homo sapiens) (UniProt P11229); assay: Agonist activity at human muscarinic 1 receptor assessed as change in intracellular calcium level at <5 uM by fluorescence assay; assay type: functional, cell-based
Muscarinic acetylcholine receptor M1 (Homo sapiens), sequence (P11229 whole entry): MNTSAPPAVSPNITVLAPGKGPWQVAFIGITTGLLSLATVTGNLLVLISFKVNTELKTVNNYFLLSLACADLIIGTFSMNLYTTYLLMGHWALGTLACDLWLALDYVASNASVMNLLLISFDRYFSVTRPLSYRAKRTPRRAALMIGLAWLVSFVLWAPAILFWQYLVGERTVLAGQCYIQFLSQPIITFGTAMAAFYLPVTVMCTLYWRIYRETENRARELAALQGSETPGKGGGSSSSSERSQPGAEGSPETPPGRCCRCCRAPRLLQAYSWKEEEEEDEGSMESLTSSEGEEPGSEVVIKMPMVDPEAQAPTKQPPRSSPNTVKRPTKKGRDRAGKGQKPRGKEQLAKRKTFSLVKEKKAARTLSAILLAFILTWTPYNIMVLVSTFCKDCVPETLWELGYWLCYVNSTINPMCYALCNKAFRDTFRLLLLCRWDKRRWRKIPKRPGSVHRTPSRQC

Potassium voltage-gated channel subfamily A member 5 (Homo sapiens), sequence (P22460 whole entry): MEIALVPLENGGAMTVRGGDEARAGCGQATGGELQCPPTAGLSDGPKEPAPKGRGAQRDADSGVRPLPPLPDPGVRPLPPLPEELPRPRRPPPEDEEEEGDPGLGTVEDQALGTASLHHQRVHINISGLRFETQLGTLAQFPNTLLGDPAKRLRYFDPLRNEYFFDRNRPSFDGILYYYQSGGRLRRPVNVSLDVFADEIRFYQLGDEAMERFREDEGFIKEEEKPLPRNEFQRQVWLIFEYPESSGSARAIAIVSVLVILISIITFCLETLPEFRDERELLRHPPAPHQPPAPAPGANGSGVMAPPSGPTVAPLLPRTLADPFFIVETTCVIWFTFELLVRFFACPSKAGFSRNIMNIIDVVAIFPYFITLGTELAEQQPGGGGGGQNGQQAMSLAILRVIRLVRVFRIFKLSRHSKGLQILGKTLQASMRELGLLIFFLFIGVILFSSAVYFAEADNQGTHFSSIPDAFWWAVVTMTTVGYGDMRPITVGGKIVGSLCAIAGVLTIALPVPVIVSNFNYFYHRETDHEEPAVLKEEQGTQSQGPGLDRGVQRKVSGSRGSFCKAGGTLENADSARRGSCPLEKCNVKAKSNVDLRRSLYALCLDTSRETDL
Adenosine receptor A2a (Homo sapiens), sequence (P29274 whole entry): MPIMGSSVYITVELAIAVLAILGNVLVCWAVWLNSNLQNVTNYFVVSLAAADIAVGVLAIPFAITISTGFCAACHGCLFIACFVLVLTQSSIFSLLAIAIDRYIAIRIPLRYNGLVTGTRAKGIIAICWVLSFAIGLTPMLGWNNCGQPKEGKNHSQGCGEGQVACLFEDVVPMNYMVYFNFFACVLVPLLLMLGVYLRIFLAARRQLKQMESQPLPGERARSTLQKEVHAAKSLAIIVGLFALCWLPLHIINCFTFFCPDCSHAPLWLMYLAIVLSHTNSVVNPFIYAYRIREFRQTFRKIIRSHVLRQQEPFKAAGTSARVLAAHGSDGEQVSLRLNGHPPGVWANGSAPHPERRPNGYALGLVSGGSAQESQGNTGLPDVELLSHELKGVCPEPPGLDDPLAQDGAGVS
Bromodomain-containing protein 3, sequence (Q15059 whole entry): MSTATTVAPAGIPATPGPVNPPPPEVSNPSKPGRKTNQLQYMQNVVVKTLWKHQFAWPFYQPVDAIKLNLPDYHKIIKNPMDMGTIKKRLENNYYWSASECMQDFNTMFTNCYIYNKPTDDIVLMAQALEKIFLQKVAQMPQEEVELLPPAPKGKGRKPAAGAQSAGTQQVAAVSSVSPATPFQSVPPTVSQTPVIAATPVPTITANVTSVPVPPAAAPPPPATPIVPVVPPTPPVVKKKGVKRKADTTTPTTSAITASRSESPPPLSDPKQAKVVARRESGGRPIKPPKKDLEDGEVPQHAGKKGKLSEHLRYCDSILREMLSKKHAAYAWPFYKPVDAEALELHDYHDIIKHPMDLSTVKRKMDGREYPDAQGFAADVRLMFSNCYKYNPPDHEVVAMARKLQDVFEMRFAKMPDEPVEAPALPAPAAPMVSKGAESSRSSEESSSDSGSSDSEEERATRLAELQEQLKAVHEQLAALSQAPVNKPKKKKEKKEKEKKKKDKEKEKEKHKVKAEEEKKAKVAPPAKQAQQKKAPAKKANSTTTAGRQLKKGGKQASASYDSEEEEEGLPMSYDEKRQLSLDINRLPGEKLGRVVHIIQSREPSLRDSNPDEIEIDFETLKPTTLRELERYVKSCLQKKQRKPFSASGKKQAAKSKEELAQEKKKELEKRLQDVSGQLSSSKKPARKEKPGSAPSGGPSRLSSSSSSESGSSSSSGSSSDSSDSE
Sodium channel protein type 5 subunit alpha, sequence (Q14524 whole entry): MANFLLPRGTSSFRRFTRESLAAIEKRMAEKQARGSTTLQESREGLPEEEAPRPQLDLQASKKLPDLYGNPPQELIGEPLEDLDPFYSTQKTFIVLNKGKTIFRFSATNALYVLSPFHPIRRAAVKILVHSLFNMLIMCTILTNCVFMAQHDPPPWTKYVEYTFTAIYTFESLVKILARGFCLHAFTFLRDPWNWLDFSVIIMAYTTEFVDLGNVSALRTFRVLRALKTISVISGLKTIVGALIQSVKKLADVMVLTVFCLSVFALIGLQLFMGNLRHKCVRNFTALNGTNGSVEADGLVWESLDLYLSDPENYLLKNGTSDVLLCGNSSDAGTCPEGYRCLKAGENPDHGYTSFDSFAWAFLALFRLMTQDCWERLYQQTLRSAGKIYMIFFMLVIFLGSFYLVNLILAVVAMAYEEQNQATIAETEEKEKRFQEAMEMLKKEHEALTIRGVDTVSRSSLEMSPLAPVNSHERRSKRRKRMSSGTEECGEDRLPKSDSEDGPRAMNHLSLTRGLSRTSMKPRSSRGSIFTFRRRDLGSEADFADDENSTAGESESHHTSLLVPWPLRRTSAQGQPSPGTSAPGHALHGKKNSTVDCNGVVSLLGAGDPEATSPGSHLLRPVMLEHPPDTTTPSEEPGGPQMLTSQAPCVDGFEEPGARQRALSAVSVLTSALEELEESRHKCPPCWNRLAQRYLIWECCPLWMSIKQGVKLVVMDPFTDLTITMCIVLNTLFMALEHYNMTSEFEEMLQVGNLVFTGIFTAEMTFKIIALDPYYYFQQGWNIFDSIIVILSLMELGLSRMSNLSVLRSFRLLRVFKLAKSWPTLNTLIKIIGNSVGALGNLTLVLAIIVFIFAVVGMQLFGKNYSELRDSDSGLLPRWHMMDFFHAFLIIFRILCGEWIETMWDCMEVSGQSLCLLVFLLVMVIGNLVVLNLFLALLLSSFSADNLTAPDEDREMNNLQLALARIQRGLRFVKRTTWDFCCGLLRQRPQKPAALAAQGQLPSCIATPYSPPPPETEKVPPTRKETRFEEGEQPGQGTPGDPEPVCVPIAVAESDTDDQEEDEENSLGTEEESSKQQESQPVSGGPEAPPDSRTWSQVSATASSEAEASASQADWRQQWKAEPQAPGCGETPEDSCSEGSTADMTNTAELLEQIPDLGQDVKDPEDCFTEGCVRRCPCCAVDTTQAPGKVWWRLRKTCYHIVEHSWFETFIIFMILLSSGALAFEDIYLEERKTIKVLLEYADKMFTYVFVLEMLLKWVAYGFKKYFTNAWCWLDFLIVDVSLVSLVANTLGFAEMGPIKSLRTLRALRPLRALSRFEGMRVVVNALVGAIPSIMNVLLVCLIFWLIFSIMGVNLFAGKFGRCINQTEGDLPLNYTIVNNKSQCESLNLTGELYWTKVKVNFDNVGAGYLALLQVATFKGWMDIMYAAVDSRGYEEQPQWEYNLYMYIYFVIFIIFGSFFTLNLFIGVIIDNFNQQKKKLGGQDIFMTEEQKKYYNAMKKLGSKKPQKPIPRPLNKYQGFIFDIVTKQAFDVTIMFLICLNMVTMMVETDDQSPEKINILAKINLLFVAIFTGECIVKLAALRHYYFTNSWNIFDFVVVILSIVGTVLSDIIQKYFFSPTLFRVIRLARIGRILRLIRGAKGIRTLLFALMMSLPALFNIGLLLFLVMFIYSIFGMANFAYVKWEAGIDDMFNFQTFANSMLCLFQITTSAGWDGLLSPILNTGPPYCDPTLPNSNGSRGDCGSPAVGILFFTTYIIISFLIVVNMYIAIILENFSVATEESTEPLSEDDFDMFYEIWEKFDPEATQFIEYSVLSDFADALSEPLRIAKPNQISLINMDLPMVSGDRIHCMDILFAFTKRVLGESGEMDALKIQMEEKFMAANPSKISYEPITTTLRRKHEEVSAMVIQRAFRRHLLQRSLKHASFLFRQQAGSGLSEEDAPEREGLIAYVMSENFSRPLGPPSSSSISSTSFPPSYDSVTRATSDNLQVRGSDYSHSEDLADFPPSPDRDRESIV
Mu-type opioid receptor (Homo sapiens), sequence (P35372 whole entry): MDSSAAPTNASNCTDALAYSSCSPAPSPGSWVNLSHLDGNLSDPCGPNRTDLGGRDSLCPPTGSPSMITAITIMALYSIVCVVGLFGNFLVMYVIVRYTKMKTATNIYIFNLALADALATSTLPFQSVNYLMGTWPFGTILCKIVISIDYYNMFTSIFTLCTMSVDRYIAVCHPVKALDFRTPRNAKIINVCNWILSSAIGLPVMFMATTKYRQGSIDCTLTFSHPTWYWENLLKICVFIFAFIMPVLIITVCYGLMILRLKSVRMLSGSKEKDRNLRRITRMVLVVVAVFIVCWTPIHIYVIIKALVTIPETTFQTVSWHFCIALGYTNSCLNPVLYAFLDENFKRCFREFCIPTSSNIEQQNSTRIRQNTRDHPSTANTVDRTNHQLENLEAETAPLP
Aurora kinase B (Homo sapiens), sequence (Q96GD4 whole entry): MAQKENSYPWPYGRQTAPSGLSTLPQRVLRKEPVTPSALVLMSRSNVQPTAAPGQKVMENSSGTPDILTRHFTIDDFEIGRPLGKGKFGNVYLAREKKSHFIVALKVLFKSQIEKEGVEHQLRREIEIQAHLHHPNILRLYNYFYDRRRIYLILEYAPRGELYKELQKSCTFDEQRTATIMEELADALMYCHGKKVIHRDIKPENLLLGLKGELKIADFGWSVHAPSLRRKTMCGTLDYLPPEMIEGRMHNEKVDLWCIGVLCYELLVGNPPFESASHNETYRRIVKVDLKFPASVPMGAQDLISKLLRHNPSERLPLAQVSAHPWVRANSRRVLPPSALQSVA

CCn1cc(-c2cccc(C(F)(F)F)c2)c2sc(C(=N)NC3CCS(=O)(=O)CC3)cc2c1=O
inhibition [1]: inactive
Activity [2]: inactive
Activity [3]: inactive
inhibition [4]: Active
inhibition [5]: inactive
Activity [6]: inactive
inhibition [7]: inactive
Activity [8]: inactive
IC50 [9]: > 50.1 µM
inhibition [10]: inactive
inhibition [11]: Active
inhibition (INH) [12]: Not Active
inhibition [13]: inactive
Activity (Homo sapiens [14]): inactive
Activity [15]: inactive
inhibition (Homo sapiens [16]): inactive
Activity [17]: Not Active
inhibition [18]: Active
Papp [19]: 21 ×10⁻⁶ cm/s
inhibition [20]: inactive
Activity [21]: inactive
inhibition (INH) [22]: Not Active
Activity [23]: inactive
